STAT1 activator: activators of IFN-gamma induced STAT1 signaling. NIH 3T3 STAT1-luciferase reporter, luminescence; 100% = IFN-gamma alone, no compound. activation (% of control), % at 5.5 µM. hit rate 2.6% among 200,000. AID 932;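 active = activation above the screen-wide mean activation plus 3 SD, cut at about 130% in these data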;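 note: raw ratio to IFN-gamma control signal so 100% means no change and 0% no light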
FLuc inhib CS: inhibits firefly luciferase, flagging false hits in luciferase inhibition screens; P08659; ATPLite firefly luciferase biochemical luminescence, 10 min; inhibition, % at 10 µM; hit rate 1.5% among 200,000; AID 1006;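 active = inhibition above about 50% when tested at 10 µM, limit read from the data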
Target sequence (P08659 whole entry, looked up): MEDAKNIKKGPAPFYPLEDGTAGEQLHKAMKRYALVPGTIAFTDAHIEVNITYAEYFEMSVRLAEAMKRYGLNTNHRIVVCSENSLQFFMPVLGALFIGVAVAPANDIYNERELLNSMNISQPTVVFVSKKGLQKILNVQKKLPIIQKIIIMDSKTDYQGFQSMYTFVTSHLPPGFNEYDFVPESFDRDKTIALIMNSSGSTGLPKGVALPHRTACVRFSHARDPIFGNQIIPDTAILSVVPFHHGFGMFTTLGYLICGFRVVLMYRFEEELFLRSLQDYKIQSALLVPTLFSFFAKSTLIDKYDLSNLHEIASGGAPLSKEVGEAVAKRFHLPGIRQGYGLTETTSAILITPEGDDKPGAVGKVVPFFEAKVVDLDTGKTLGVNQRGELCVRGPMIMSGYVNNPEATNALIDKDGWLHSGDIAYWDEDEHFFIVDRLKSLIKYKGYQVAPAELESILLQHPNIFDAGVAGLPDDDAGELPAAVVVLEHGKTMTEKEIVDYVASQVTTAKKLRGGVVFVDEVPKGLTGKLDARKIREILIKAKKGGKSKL
APP 5'UTR act: activates APP 5'UTR luciferase reporter; SH-SY5Y APP 5'UTR luciferase reporter, luminescence; zero percent = DMSO vehicle wells; activation, % at 2 µM; hit rate 1% among 190,000;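 active = activation above a set limit, based on mean plus 3 SD of controls, cut at about 140% in these data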
FLuc act counter: firefly luciferase counter-screen for stimulation assays; activation factor at 10 µM; P08659; ATPlite luciferase biochemical, luminescence, 10 min; 0 = ATP-free wells, 1 = DMSO control; 200,000 tested, under 10 active;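 active = luciferase activation factor, scaled between plate controls, of at least 2 with compound at 10 µM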
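Material: luciferase plus luciferin reagent, cell-free. Medium: PBS buffer for ATP. Also added: ATP substrate, dispensed from a 10.24 µM working solution in PBS. Doses: test compounds dosed from 2 mM stocks in 100% DMSO. Incubation: 10 min post-reagent at room temperature. Technique: light output (luminescence). Read-out basis: luminescence gain marking luciferase activators.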
NF-kB expr up: compounds increasing NF-kB expression in human neuronal cells; NF-kB reporter expression; hits give high values; fold change at 12.5 µM; AID 1239; hit rate 1.6% among 190,000; in the data active = fold change above about 3.3
An asterisk follows results filed as active. A selection: hits, their analogues and other compounds. The true share with any hit is near 4.3%.

How did N/C(=N\OC(=O)Cc1cccs1)c1ccc(Br)cc1 do in these assays?
STAT1 activator: 123.1; FLuc inhib CS: 8.8; APP 5'UTR act: 44.6; FLuc act counter: 0.9; NF-kB expr up: 2.45

Results for CC1CCC/C(=N\Nc2ccc(Cl)c(C(=O)O)c2)C1 (stereo not drawn) ?
STAT1 activator: 111.3; FLuc inhib CS: 0.9; APP 5'UTR act: 216.8*; FLuc act counter: 1; NF-kB expr up: 1.72

Results for O=C(CC(c1ccccc1)c1ccco1)Nc1nccs1 (stereo not drawn) ?
STAT1 activator: 88.4; FLuc inhib CS: -3.0; APP 5'UTR act: -0.3; FLuc act counter: 1; NF-kB expr up: 1.04

Results for CC(=O)c1c(C)oc2ccc(NS(=O)(=O)c3cccs3)cc12 ?
STAT1 activator: 90.2; FLuc inhib CS: -2.2; APP 5'UTR act: -10.1; FLuc act counter: 1; NF-kB expr up: 0.96

What do the screens show for `Cc1cccc(C)c1NS(=O)(=O)c1ccc(OCCNS(C)(=O)=O)cc1`?
STAT1 activator: 94.1; FLuc inhib CS: 81.2*; APP 5'UTR act: 4.2; FLuc act counter: 0.2; NF-kB expr up: 0.83

What do the screens show for `COCc1nnc(NC(=O)c2cccs2)s1`?
STAT1 activator: 108.6; FLuc inhib CS: -0.8; FLuc act counter: 1; NF-kB expr up: 1.35

What do the screens show for `CCOc1cc(N2CCOCC2)c(OCC)cc1NC(=O)c1c(-c2ccccc2Cl)noc1C`?
STAT1 activator: 93.7; FLuc inhib CS: -6.7; APP 5'UTR act: -2.9; FLuc act counter: 1.1; NF-kB expr up: 0.82

Results for Cc1ccc(/C=N/Nc2ccc(Cl)c(C(=O)O)c2)s1 ?
STAT1 activator: 143.4*; FLuc inhib CS: 9.2; APP 5'UTR act: 166.1*; FLuc act counter: 0.9; NF-kB expr up: 7.95*

Results for O=C(NCCCn1ccnc1)c1cccc(S(=O)(=O)NCc2ccccc2)c1 ?
STAT1 activator: 101.6; FLuc inhib CS: -9.7; APP 5'UTR act: 15.4; FLuc act counter: 1.1; NF-kB expr up: 1.02

How did CCOC(=O)c1sc(Nc2ccccc2)nc1C do in these assays?
STAT1 activator: 119.7; FLuc inhib CS: 3.5; APP 5'UTR act: 68.2; FLuc act counter: 1; NF-kB expr up: 2.39

Results for Cn1nnc(-c2ccc(OCc3ccccc3F)cc2)n1 ?
STAT1 activator: 122.1; FLuc inhib CS: 13.8; APP 5'UTR act: 138.2*; FLuc act counter: 0.9; NF-kB expr up: 7.83*

Results for O=C(COc1ccc(Cl)cc1Cl)Nc1ccccn1 ?
STAT1 activator: 19.5; FLuc inhib CS: 97.4*; APP 5'UTR act: -0.8; FLuc act counter: 0; NF-kB expr up: 0.97

Results for Cc1ccc(NC(=O)N2C(=O)C3(OCCO3)c3ccccc32)cc1 ?
STAT1 activator: 138.1*; FLuc inhib CS: 1.8; APP 5'UTR act: 90.7; FLuc act counter: 1; NF-kB expr up: 2.22

How did O=C(CSc1nc2ccccc2[nH]1)N1CCCCC1 do in these assays?
STAT1 activator: 130.2*; FLuc inhib CS: 6.1; APP 5'UTR act: 44.2; FLuc act counter: 0.9; NF-kB expr up: 2.23

Results for O=C(Nc1nc2ccc(F)cc2s1)c1ccccn1 ?
STAT1 activator: 34.7; FLuc inhib CS: 90.2*; APP 5'UTR act: 30.0; FLuc act counter: 0.1; NF-kB expr up: 0.43

Results for CNC(=O)COC(=O)/C=C/c1cccc(F)c1 ?
STAT1 activator: 98.7; FLuc inhib CS: -1.8; APP 5'UTR act: 11.7; FLuc act counter: 1; NF-kB expr up: 1.12

How did Cc1ccc(-c2ccc(SCC(=O)Nc3nonc3C)nn2)cc1 do in these assays?
STAT1 activator: 105.1; FLuc inhib CS: 29.0; APP 5'UTR act: 17.7; FLuc act counter: 0.7; NF-kB expr up: 1.31

Results for COC(=O)[C@@H]1CCCN1C(=O)CCc1nnc(CCc2c[nH]c3ccccc23)o1 ?
STAT1 activator: 99.7; FLuc inhib CS: -3.2; APP 5'UTR act: -19.5; FLuc act counter: 1; NF-kB expr up: 1.73

Results for O=C1S/C(=C\c2ccc(Cl)cc2)C(=O)N1CCn1cnnn1 ?
STAT1 activator: 100.9; FLuc inhib CS: -3.1; APP 5'UTR act: 3.7; FLuc act counter: 1; NF-kB expr up: 1.08

How did C(=N\Nc1ncnc2ccccc12)/c1ccccc1 do in these assays?
STAT1 activator: 131.6*; FLuc inhib CS: 73.8*; APP 5'UTR act: 63.0; FLuc act counter: 0.3; NF-kB expr up: 6*

What do the screens show for `CC(C)(C)C(=O)CSc1nnc(Nc2ccccc2)s1`?
STAT1 activator: 130.2*; FLuc inhib CS: 6.3; APP 5'UTR act: 16.4; FLuc act counter: 0.9; NF-kB expr up: 1.84

How did Cc1nn(-c2ccccc2)c(=S)c2ccccc12 do in these assays?
STAT1 activator: 92.1; FLuc inhib CS: -1.1; APP 5'UTR act: -8.6; FLuc act counter: 1; NF-kB expr up: 1.14

How did Nc1nc(CCOc2ccc(F)cc2)cs1 do in these assays?
STAT1 activator: 141.4*; FLuc inhib CS: -2.4; APP 5'UTR act: 30.4; FLuc act counter: 1; NF-kB expr up: 1.78

How did COc1ccccc1OCC(=O)Nc1ccccn1 do in these assays?
STAT1 activator: 128.7*; FLuc inhib CS: 71.0*; APP 5'UTR act: 125.4; FLuc act counter: 0.3; NF-kB expr up: 1.13

How did CN=c1scc(-c2ccco2)n1/N=C/c1ccc(O)c(O)c1 do in these assays?
STAT1 activator: 99.5; FLuc inhib CS: 87.7*; APP 5'UTR act: 8.9; FLuc act counter: 0.1; NF-kB expr up: 3.83*

Results for O=C1c2ccccc2C(=O)N1/N=C/c1ccc(O)c(O)c1 ?
STAT1 activator: 102.2; FLuc inhib CS: 74.4*; APP 5'UTR act: -9.6; FLuc act counter: 0.3; NF-kB expr up: 0.98

How did CCC(=O)Nc1ccc(OCc2nc3ccccc3s2)cc1 do in these assays?
STAT1 activator: 134.5*; FLuc inhib CS: 46.0; APP 5'UTR act: 215.9*; FLuc act counter: 0.5; NF-kB expr up: 4.16*

How did Cn1cc2cc([N+](=O)[O-])ccc2n1 do in these assays?
STAT1 activator: 98.9; FLuc inhib CS: -0.5; APP 5'UTR act: -19.4; FLuc act counter: 1; NF-kB expr up: 1.16

What do the screens show for `Cc1ccc2nc3sc(C(=O)Nc4ccc(N5CCOCC5)cc4)c(N)c3cc2c1`?
STAT1 activator: 103.2; FLuc inhib CS: -1.9; APP 5'UTR act: 5.5; FLuc act counter: 1; NF-kB expr up: 0.93

Results for Cc1ccc(N/C=C2\CCCCC2=O)nc1 ?
STAT1 activator: 134.6*; FLuc inhib CS: 31.3; APP 5'UTR act: 5.7; FLuc act counter: 0.7; NF-kB expr up: 1.84

What do the screens show for `COC(=O)c1cc(C(C)=O)c(C)[nH]c1=O`?
STAT1 activator: 104.8; FLuc inhib CS: -3.2; APP 5'UTR act: 0.5; FLuc act counter: 1; NF-kB expr up: 1.05

What do the screens show for `CCn1c(SCc2nc3ccccc3[nH]2)nnc1-c1ccc(OC)cc1`?
STAT1 activator: 83.9; FLuc inhib CS: -2.4; APP 5'UTR act: -6.0; FLuc act counter: 1; NF-kB expr up: 0.81

How did Cc1nnc2n(c1=O)N=C(c1ccc(Cl)cc1)CS2 do in these assays?
STAT1 activator: 132.4*; FLuc inhib CS: -5.4; APP 5'UTR act: 112.1; FLuc act counter: 1.1; NF-kB expr up: 2.93
